RBBP9 inh = human RBBP9 hydrolase inhibition; O75884; recombinant RBBP9, FP-Rh probe fluorescence polarization; inhibition, % at 7.94 µM; actives 0.2% (n = 220,000); AID 1515;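 active = inhibition above the campaign mean of all tested compounds plus 3 SD, cut at about 14% in these data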;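 note: plate controls were DMSO wells with RBBP9 for no effect and wells lacking RBBP9 protein for full effect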
Target sequence (O75884 whole entry, looked up): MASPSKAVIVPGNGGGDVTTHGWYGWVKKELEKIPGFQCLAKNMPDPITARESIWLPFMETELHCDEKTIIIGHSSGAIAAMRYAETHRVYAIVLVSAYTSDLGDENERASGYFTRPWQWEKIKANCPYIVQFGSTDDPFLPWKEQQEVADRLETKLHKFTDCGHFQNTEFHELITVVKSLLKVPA
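Test system – recombinant human RBBP9 · Input – RBBP9 2.5 µM in dispensing solution, pre-mixing · Medium – Tris buffer pH 8.0, NaCl, Pluronic · Schedule – preincubation 30 min plus labeling 45 min at 25 °C · Measured by – fluorescence polarization · Measure – % inhibition · Controls – DMSO and no-protein wells · Replicates – one well per compound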
ABCG2 block = inhibitors of human ABCG2 transporter, ABCB1 counter-screen; actives 0.1% (n = 190,000); Q9UNQ0; inhibition, % at 6.6 µM; AID 1325; IgMXP3 cells, JC-1 efflux, flow cytometry;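 active = inhibition above 80%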;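 note: 0% = DMSO and 100% = nicardipine control wells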
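Read-out basis: Efflux inhibition in percent versus controls | Test system: ABCG2 IgMXP3 and barcoded ABCB1 CCRF-Adr cell mix | Quantity: 3 million cells/mL in well | Schedule: 10 min at 25 °C | Control set: Nicardipine as high control, DMSO as low control | Reagent: JC-1 as fluorescent efflux pump substrate | Signal: Flow cytometry of retained JC-1 fluorescence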
EP2 mod = EP2 receptor (human) modulation. EP2-expressing cells, cAMP HTRF FRET, PGE2 co-stimulation. actives 0.83% (n = 260,000). induction, % at 25 µM. AID 940;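 active = compounds whose cAMP rise, as percent of the full-agonist control response, exceeds 60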;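 note: rat C6 glioma line stably carrying human EP2 under a CMV promoter; the protocol text gives 20 µM as final concentration; 100% = response of wells given 1 µM PGE2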
PGE2 EP2 inh = EP2 receptor (human) inhibition. P43116. C6 glioma cells expressing human EP2, cAMP TR-FRET; cells stimulated with saturating PGE2. inhibition, % at 25 µM. actives 0.52% (n = 260,000). AID 1422;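 active = percent inhibition above 40 after rounding to a whole number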;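 note: rat C6 glioma host cells with rolipram phosphodiesterase inhibitor present; the protocol text gives 20 µM as final concentration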
ABCB1 inh = blocks JC-1 efflux by human ABCB1 transporter | P08183 | CCRF-Adr cells, flow cytometry | inhibition, % at 6.6 µM | actives 0.067% (n = 190,000) | AID 1326; in the data active = inhibition above about 40%;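 note: 0% = vehicle and 100% = reference inhibitor; higher value means more JC-1 retained so stronger ABCB1 efflux block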
Active calls of the source: *; . = no result given. Most compounds without a hit are left out; they make up all but 1.5% or so of the library.

SMILES | RBBP9 inh | ABCG2 block | EP2 mod | PGE2 EP2 inh | ABCB1 inh
CC(C)OC(=O)c1[nH]ncc1[N+](=O)[O-] | . | . | -5 | 10 | .
COCc1ccc(C(=O)N2CCC[C@H]2[C@H](O)c2nc3ccccc3s2)s1 | . | . | -54 | . | .
C[N+](C)(C)CCN(Cc1cccs1)c1ccccn1 | . | . | 14 | 55* | .
CCCc1cc(C(=O)OC)c(NC(=O)CCCC(=O)O)s1 | -6 | 3 | 1 | 2 | 0
Cc1ccc(C(=O)c2no[n+]([O-])c2C(=O)c2ccc(C)cc2)cc1 | 7 | 0 | -45 | 50* | 0
O=C1NC2(CCN(C(=O)c3cnccn3)CC2)Oc2ccccc21 | . | . | -39 | . | .
O=C1C=C(NCCc2cc(Br)c(O)c(Br)c2)C(=O)c2ncccc21 | . | . | -49 | 104* | .
Nc1nc(Nc2ccc(Cl)cc2)nc(NCc2ccco2)c1[N+](=O)[O-] | -7 | . | 65* | 1 | .
O=C(Cc1ccccc1)Nc1cccc(N2C(=O)C=CC2=O)c1 | -3 | -2 | -69 | 133* | .
Cc1ccc(S(=O)(=O)OC2CCN(C)CC2)cc1 | . | . | -1 | 56* | .
COc1ccc2c(c1)NC1(CCN(C(=O)c3cnn4cccnc34)CC1)c1cccn1-2 | . | . | -68 | 8 | .
Nc1c(C(=O)O)ccc2c1C(=O)c1ccccc1C2=O | -4 | 6 | -40 | 2 | 0
Cc1ccccc1S(=O)(=O)Nc1nc2ccccc2nc1N1CCc2ccccc2C1 | -4 | 10 | 61* | 12 | 1
O=[N+]([O-])c1cc(/C=N\Nc2nc(-c3ccccc3)cs2)ccc1O | 1 | -5 | -102 | 48* | -4
O=C(OCC(=O)N1N=C(c2ccc(Cl)cc2)CC1c1ccco1)c1ccccc1O (configuration not stated) | 2 | 4 | 43 | 6 | 0
CCOC(=O)C1(C)/C(=N/Nc2ccc(Cl)cc2)C(=O)C(=O)N1c1ccccc1 (configuration not stated) | 7 | 0 | 61* | 3 | 0
O=c1c2sccc2[nH]c(=S)n1-c1ccccc1 | -12 | . | -22 | 5 | .
CCCOC(=O)c1cccc(NC(=O)COc2ccc([N+](=O)[O-])cc2)c1 | -5 | 9 | -22 | 10 | 63*
COc1ccc(OC)c(NC(=O)CSc2nc3ccc(OC)cc3cc2C#N)c1 | . | . | 8 | 12 | .
Cc1ccc(NC(=O)CN2C(=O)c3ccccc3S2(=O)=O)cc1Cl | . | . | -37 | 22 | .
Cc1c(Cl)cccc1NC(=O)Cn1nc2n(C)c3ccccc3n2c(=O)c1=O | . | . | -48 | 9 | .
O=C(O)CCCSc1ccccc1 | . | . | 27 | 7 | .
O=C(Nc1ccccc1N1CCCCC1)c1ncoc1-c1cccs1 | . | . | 66* | . | .
N#Cc1c(-c2ccccc2)c(-c2ccccc2)nn(CC(=O)NNC(=O)Nc2ccccc2)c1=O | -2 | 0 | 33 | . | 0
CCc1cc2ccc(C)c(C)c2nc1SCC(=O)Nc1nc(C)cs1 | . | . | 51 | 11 | .
SMILES | RBBP9 inh | ABCG2 block | EP2 mod | PGE2 EP2 inh | ABCB1 inh
Cc1ccc(SCN2CCCCC2)cc1 (tested in a mixture with another compound) | . | . | 26 | 52* | .
CSc1nc(SCC(=O)O)c2sc3nc(-c4ccccc4)c4c(c3c2n1)CCC4 | -15 | . | 61* | 10 | .
CCOC(=O)C1=C(C)C(c2ccc(OC)cc2OC)NC(=O)N1 (configuration not stated) | -11 | 90* | 22 | 8 | 1
COC(=O)/C=C1/C(=O)N(C(C)=O)c2ccccc21 | . | . | -51 | 71* | .
Cc1cccc(Nc2nc(N)c([N+](=O)[O-])c(N3CC(C)CC(C)C3)n2)c1 (configuration not stated) | -16 | 12 | 63* | 5 | 1
COc1cc(/C=C/C(=O)CC(=O)/C=C/c2ccc(O)c(OC)c2)ccc1O | -7 | 17 | -65 | 74* | 11
CCOc1ccc2[nH]c(C(=O)NC(c3ccccc3)c3cccnc3)c(C)c2c1 (configuration not stated) | . | . | -77 | 12 | .
COC(=O)CNc1n[nH]c(=S)[nH]c1=O | -6 | 10 | 15 | 86* | 0
Cc1c(C(=O)NCCCc2ccccn2)nnn1-c1ccccc1 | . | . | -27 | 7 | .
Cc1ccc2nc(-c3ccccc3)c(-c3ccccc3)nc2c1 | -13 | 5 | 61* | 8 | 1
COc1ccccc1NC(=O)C(NC(=O)OC(C)(C)C)C(C)OCc1ccccc1 (configuration not stated) | -5 | 8 | 63* | 4 | 1
